In the library only some 4.1% were active in any assay of this set; here they are far more common.
ATG4B inh – ATG4B protease inhibitors, primary screen, biochemical, fluorescence, uHTS | Cysteine protease ATG4B (Homo sapiens), Q9Y4P1 | ATG4B cleavage of LC3-PLA2, NBD-HPC fluorescence, 1 h | inhibition, % at 8.33 µM | 0.51% of 340,000 active; in the data active means inhibition above about 40%
SMARCA2 activ – SMARCA2 (BRM) function activators, primary screen, cell-based, luminescence, high throughput; AID 652017, 2013; MG213 cells, MMTV-luciferase reporter, dexamethasone, overnight; 1% of 370,000 active; activation, % at 9.1 µM; in the data active means activation above about 7.8%;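 further: 0% = vehicle wells and 100% = reference activator wells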
MC4R ag barr – MC4R agonists recruiting beta-arrestin, primary screen, cell-based, luminescence, agonist arm of biased-ligand search. U2OS MC4R beta-arrestin complementation; percent of melanotan II response, DMSO zero. 0.98% of 360,000 active. activation, % at 8.9 µM. Melanocortin receptor 4 (Homo sapiens), P32245;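 active means activation above a per-plate cutoff, the mean activation of sample wells on that plate plus 3 SD, cut at about 8% in these data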
Target sequence (P32245 whole entry, looked up): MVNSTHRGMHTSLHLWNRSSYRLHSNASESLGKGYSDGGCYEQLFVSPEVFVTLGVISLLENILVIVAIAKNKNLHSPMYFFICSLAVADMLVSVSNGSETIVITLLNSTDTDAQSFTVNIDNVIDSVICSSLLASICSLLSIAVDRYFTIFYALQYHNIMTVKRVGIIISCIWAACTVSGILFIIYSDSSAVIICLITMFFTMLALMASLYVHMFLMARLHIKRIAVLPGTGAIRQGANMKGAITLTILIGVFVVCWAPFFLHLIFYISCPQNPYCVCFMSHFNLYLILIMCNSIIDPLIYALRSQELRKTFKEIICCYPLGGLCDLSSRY
MC4R antagonist – MC4R antagonists of cAMP signaling, primary screen, cell-based, TR-FRET, antagonist arm of biased-ligand search; 0.48% of 360,000 active; MC4R-expressing cells, MTII-stimulated cAMP, LANCE TR-FRET; inhibition, % at 6.5 µM;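 active means inhibition above its plate's cutoff, the mean of tested wells on that plate plus 3 SD, cut at about 29% in these data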;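 further: 0% = Melanotan II alone and 100% = Melanotan II plus saturating MCL0020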
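Assay system: human MC4R-expressing U2OS cells; reagent: Melanotan II stimulation of cells; dosing: 6.5 µM single dose; timing: compound 30 min, challenge 1 h, detection 1 h; signal: TR-FRET cAMP assay; replicates: one well per compound, no replicates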
MPTP inh – mitochondrial permeability transition pore inhibitors, primary screen, biochemical, isolated mouse mitochondria, absorbance. Ca2+ swelling absorbance, 30 min. inhibition, % at 10 µM. 1.4% of 360,000 active. AID 602449, 2012;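 active means inhibition of 50% or more, scaled per plate between neutral and stimulator controls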;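 further: 0% = DMSO wells given calcium and 100% = 1 mM EGTA wells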
MPTP counter – fluorescence retest of MPTP screen hits in isolated mitochondria, single concentration; membrane potential, Rhodamine 123 fluorescence; 78% of 5,000 active; inhibition, % at 10 µM; shares compounds with MPTP inh; in the data active means inhibition above about 22%;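 further: 0% = DMSO vehicle and 100% = positive control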
MPTP abs DR – mitochondrial permeability transition pore inhibitors, dose response, biochemical, absorbance, uHTS hits; shares compounds with MPTP inh; isolated mitochondria swelling; IC50, µM; 58% of 780 active; AID 651561, 2012; in the data active means IC50 below about 20 µM
MPTP counter DR – fluorescent counter-screen in isolated mitochondria, dose response, counter-screen for MPTP inhibitor project, biochemical, fluorescence, uHTS hits | shares compounds with MPTP inh | isolated mitochondria counterscreen, fluorescence read-out | IC50, µM | 49% of 780 active; in the data active means IC50 below about 80 µM
Starred values were filed as active, the others as inactive; i = inactive; x = no result shown.

SMILES	ATG4B inh	SMARCA2 activ	MC4R ag barr	MC4R antagonist	MPTP inh	MPTP counter	others
COc1ccc([N+](=O)[O-])cc1NC(=O)Nc1cccc(Cl)c1	-9	-2	2	-1	107*	67*
CCCCCc1cccc2[nH]cc(-c3ccccc3)c12	x	-1	x	x	x	x
O=C(Nc1ccc(Cc2ccncc2)cc1)c1ccc(Cl)c([N+](=O)[O-])c1	0	-3	-1	15	54*	75*
CN(C)C(=O)NCCCC#Cc1ccccc1	x	-3	x	x	x	x
COc1cccc(-c2csc(N3CCN(C(=O)Nc4ccc(Cl)cc4)CC3)n2)c1	-6	-4	-4	11	88*	89*
COC(=O)c1cc(CSc2nc3ccccc3c(=O)n2C)oc1C	-3	-4	2	8	84*	93*
Cc1ccc(S(=O)(=O)Nc2ccc3c(c2)OCCO3)cc1	1	-6	2	4	1	x
COc1ccc2sc(N(CCCN(C)C)C(=O)c3ccc(S(=O)(=O)N4CCc5ccccc5C4)cc3)nc2c1	8	4	32*	2	86*	-19
O=C(CSc1nc2ccccc2o1)Nc1ccc(N2CCOCC2)cc1	2	-5	-1	2	30	x
COc1ccc(C(=O)OCC(=O)c2ccc3c(c2)NC(=O)CO3)cc1[N+](=O)[O-]	-9	4	8	5	-2	x
CC(NC(=S)Nc1ccc(S(=O)(=O)N2CCOCC2)cc1)C1CC2CCC1C2 (centres undefined)	31	-2	-2	3	93*	92*
Cn1c(-c2ccc(Br)o2)nc2cc(Br)ccc21	-11	3	0	-1	64*	-8	MPTP abs DR=i;MPTP counter DR=>80
Cc1cc(N2CCOCC2)nc(NCc2ccccc2)n1	-2	-2	0	2	8	x
C[C@H]1C2CC(OC(=O)Nc3ccc(F)cc3)C(C2)[C@H]2CCCCN21 (some centres undefined)	x	-4	x	x	x	x
CCOP(=O)(OCC)C(NC(=O)Nc1ccc(C)c(Cl)c1)c1ccccc1 (centres undefined)	-8	-1	0	24	84*	84*
CN1C(=O)C[C@@](C#N)(C(=O)NCc2ccc3c(c2)OCO3)[C@H]1c1ccccc1	x	2	x	x	x	x
CN(C)CCNC(=O)c1cccc(-c2cnc3c(NC=O)cc(-c4ccc(F)cc4)cn23)c1	x	5	-1	-12	-1	x
CSc1nc2ccc(NS(=O)(=O)c3ccc(Cl)s3)cc2s1	-12	-1	-2	1	87*	77*
CCOC(=O)c1ccc(N2C(=O)CC(N3CCN(Cc4ccccc4)CC3)C2=O)cc1 (centres undefined)	-5	-4	1	-1	2	x
O=C(N=C1N(Cc2ccccc2)C[C@]2(C=C3CCCCC3n3c(=O)n(-c4ccccc4)c(=O)n32)N1C(=O)OCc1ccccc1)c1ccccc1 (some centres undefined)	x	-3	x	x	x	x
Cc1ccc2c(c1)C1CS(=O)(=O)N(C3CCCC3)C(=O)N1C2 (centres undefined)	x	5	x	x	x	x
CC(C)CCCCCCNC(=S)Nc1ccc(S(=O)(=O)N2CCOCC2)cc1	1	-2	4	18	84*	83*
CN1CCC(OC(c2ccccc2)c2ccccc2)CC1	-3	-4	1	5	1	x
Cc1cccc(C)c1N1CCN(C(c2cc3ccccc3o2)c2nnnn2C(C)(C)C)CC1 (centres undefined)	x	x	x	x	87*	57*
COC(=O)C1=C(C)N(C)C(=NCc2ccccc2C(F)(F)F)NC1c1ccc(F)cc1 (centres undefined)	x	-4	x	x	x	x
SMILES	ATG4B inh	SMARCA2 activ	MC4R ag barr	MC4R antagonist	MPTP inh	MPTP counter	others
CCOC(=O)c1ccc([N+](=O)[O-])c(CS(=O)(=O)c2ccc(Cl)cc2)c1	-7	0	0	9	0	x
CCCCCCSc1nsc(NC(=O)CC(C)C)n1	8	4	-2	24	78*	92*
Cc1ccc(-c2cc(-c3nnc(SCC(=O)Nc4ccc(OCc5ccccc5)cc4)n3N)[nH]n2)cc1	x	3	x	x	x	x
O=[N+]([O-])c1cc(C(F)(F)F)cc([N+](=O)[O-])c1NCCNC(=S)Nc1cccc(F)c1	-5	-5	0	-9	90*	78*
CC(C)COc1ccc(CNC(=S)Nc2ccccc2)cc1Cl	36	-2	3	14	74*	86*
CCOc1ccc(NC(=S)c2ccncc2)cc1	-2	-4	3	9	56*	8	MPTP abs DR=19*;MPTP counter DR=31*
O=C(O)c1nn(CCOc2cccc(Cl)c2)c(=O)c2ccccc12	5	-1	3	5	1	x
O=C(Cc1ccc(Cl)cc1)Nc1ccncc1	-3	-5	0	10	58*	16	MPTP abs DR=i;MPTP counter DR=41*
Cc1csc(NC(=O)c2sccc2C)n1	0	4	-1	-7	0	x
O=C(N=Nc1c(O)n(Cc2ccccc2)c2ccccc12)c1ccc(O)cc1	-17	2	2	-6	29	x
Cc1cc(Nc2cccc([N+](=O)[O-])c2)c2ccccc2n1	-7	2	-1	-9	9	x
O=C(Nc1ccccc1)Nc1ccc(S(=O)(=O)N2CCCCC2)cc1	-7	-1	1	9	99*	89*
CCCC#Cc1ccc(CC[C@H]2O[C@H]3CC[C@H](CO)O[C@H]3C[C@H]2NC(=O)CN2CCOCC2)cc1	x	2	x	x	x	x
Cc1ccc(/C=C(\C#N)C(=O)Nc2c(C)cccc2C)s1	6	-1	-1	12	1	x
CCN(C[C@H]1N[C@@](Cc2ccccc2)(C(=O)OC)[C@H]2C(=O)N(Cc3ccccc3)C(=O)[C@@H]12)C(=O)Nc1ccc(C(F)(F)F)cc1	-9	-5	-1	6	80*	105*
CCOC(=O)c1c(NC(=O)CSc2n[nH]c(-c3ccco3)n2)sc(C)c1C	14	-3	2	1	14	x
O=C(N/N=C\c1c(O)ccc2ccccc12)c1ccc(S(=O)(=O)N2CCCCC2)cc1	4	0	0	0	95*	70*

High-throughput results: PubChem BioAssay, several laboratories
